Results as given in ChEMBL document CHEMBL4715813, “Allicin-inspired pyridyl disulfides as antimicrobial agents for multidrug-resistant Staphylococcus aureus” (Eur J Med Chem, 2018).
In brackets after ≈: the same amount, converted by molar mass. Activity calls are given as the source filed them. No cut-off for these calls is given here.

Key:
Staphylococcus aureus [1] = assay: Induction of intracellular oxidant species generation in Staphylococcus aureus ATCC 25923 after 1 hr by colorimetric based NBT assay; type: functional, organism-based
Outline: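 Cells at OD600 1.5 in HBSS mixed with 1 mg/mL aqueous NBT and agent (added from 2 mM stock) or DMSO/water, shaken for 1 h at 37 °C. Stopped with 0.1 M HCl and centrifuged; pellet formazan solubilized in DMSO/KOH/HBSS and read at OD560.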

Staphylococcus aureus [2] = assay: Antibacterial activity against methicillin-susceptible Staphylococcus aureus ATCC 25923 in presence of 0.05% v/v albumin; type: functional
Staphylococcus aureus [3] = assay: Antibacterial activity against linezolid-resistant Staphylococcus aureus assessed as bacterial growth inhibition incubated for 20 hrs by broth dilution method; type: functional
Outline: (§1)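 Broth microdilution: 0.5 McFarland suspension from an overnight culture, diluted 1:100 in cation-adjusted Mueller Hinton broth (CAMHB), given serial dilutions of test agent for 20 h at 37 °C. MIC is the lowest concentration with no visible growth.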

Staphylococcus aureus [4] = assay: Ratio of MBC to MIC against heterogeneous vancomycin-intermediate Staphylococcus aureus Mu3 ATCC 700698; type: functional
Outline: (§2)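 For MBC, 5 μL from each well was spotted on agar and incubated overnight; MBC is the lowest concentration with no visible growth. Ratio taken as MBC over MIC.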

Staphylococcus aureus [5] = assay: Antibacterial activity against vancomycin-intermediate resistant Staphylococcus aureus Mu50 ATCC 700699 assessed as bacterial growth inhibition incubated for 20 hrs by broth dilution method; type: functional; outline: as §1
Staphylococcus aureus [6] = assay: Antibacterial activity against methicillin-susceptible Staphylococcus aureus ATCC 25923 assessed as delayed bacterial proliferation at 0.25 times of MIC for 10 hrs; type: functional, organism-based
Staphylococcus aureus [7] = assay: Antibacterial activity against vancomycin-resistant Staphylococcus aureus HIP11714 assessed as zone of inhibition by disc diffusion method; type: functional
Staphylococcus aureus [8] = assay: Antibacterial activity against vancomycin-intermediate resistant Staphylococcus aureus Mu50 ATCC 700699 assessed as bacterial growth inhibition by measuring fold increase in MIC between 5 to 7 passages by broth dilution method; type: functional
Staphylococcus aureus [9] = assay: Bactericidal activity against Vancomycin-resistant Staphylococcus aureus HIP11714 assessed as bacterial killing incubated for over night; type: functional; outline: as §2
Staphylococcus aureus [10] = assay: Antibacterial activity against methicillin-susceptible Staphylococcus aureus ATCC 25923 in presence of 5% v/v serum; type: functional
Staphylococcus aureus [11] = assay: Disruption of membrane potential in Staphylococcus aureus at 3 to 30 uM by DiOC2(3) probe based flow cytometric analysis; type: functional, organism-based; conditions: dose 3-30 µM, TDE = time-dependent effect
Outline: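 An overnight S. aureus culture was diluted 1:100 in LB, shaken 2 h at 37 °C, then diluted to a final 1:200. Cells were treated with 3–30 μM, DMSO 2% vehicle or CCCP at 37 °C with shaking. At 15 and 30 min, samples were stained 20 min with DiOC2(3). Flow cytometry used ex 488 nm, green 530/30 and red 585/42, reported as red/green ratio (mean ± SEM).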

Staphylococcus aureus [12] = assay: Antibacterial activity against hospital acquired methicillin-resistant Staphylococcus aureus ATCC 43300 assessed as zone of inhibition by disc diffusion method; type: functional
Staphylococcus aureus [13] = assay: Induction of membrane permeabilization in methicillin-susceptible Staphylococcus aureus ATCC 25923 assessed as cell viability at 1 to 5 times of MIC incubated for 5 mins by SYTO9 and PI staining based fluorescence assay; type: functional, organism-based
Outline: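 S. aureus […] was grown to OD600 0.4 in LB, washed with PBS and resuspended in 100 mM potassium phosphate pH 7.0 with 5 mM MgSO4. […] Controls were DMSO 5% and nisin 25 μg/mL. SYTO 9/propidium iodide staining ran 15 min at r.t. in the dark, and the green/red ratio (ex 485; em 535/595 nm) was read. Data are mean ± SEM, n = 3.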

Staphylococcus aureus [14] = assay: Synergistic antibacterial activity against vancomycin-resistant Staphylococcus aureus HIP14300 assessed as fractional inhibitory concentration index incubated for 20 hrs in presence of vancomycin by checkerboard titration assay; type: functional
Outline: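 Checkerboard: VRSA HIP14300 as a 0.5 McFarland suspension diluted 1:100 in CAMHB, inoculated into twofold serial dilutions of disulfide and vancomycin, sealed, 20 h at 37 °C. Growth read by MTT staining with DMSO solubilization. ΣFIC = FIC1h + FICVAN; synergy ≤ 0.5, indifferent >0.5–≤4, antagonism >4.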

Staphylococcus aureus [15] = assay: Antibacterial activity against vancomycin-intermediate resistant Staphylococcus aureus Mu50 ATCC 700699 assessed as zone of inhibition by disc diffusion method; type: functional
Staphylococcus aureus [16] = assay: Antibacterial activity against vancomycin-intermediate Staphylococcus aureus clinical isolate 12 assessed as bacterial growth inhibition after 20 hrs by broth microdilution assay; type: functional; outline: as §1
Staphylococcus aureus [17] = assay: Bactericidal activity against methicillin-susceptible Staphylococcus aureus ATCC 25923 assessed as bacterial killing incubated for over night; type: functional
Outline: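 5 μL from each well was spotted on agar and incubated overnight. MBC was taken as the lowest concentration with no visible growth.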

Staphylococcus aureus [18] = assay: Antibiofilm activity against methicillin-resistant Staphylococcus aureus assessed as disruption of preformed biofilm at 1 to 5 times of MIC incubated for 20 hrs by crystal violet staining based assay; type: functional, organism-based
Staphylococcus aureus [19] = assay: Antibacterial activity against methicillin-susceptible Staphylococcus aureus ATCC 25923 assessed as inhibition of bacterial growth at 1 to 2 times of MIC after 20 hrs; type: functional, organism-based
Bacillus anthracis = assay: Antibacterial activity against Bacillus anthracis Sterne 34F2 assessed as zone of inhibition by disc diffusion method; type: functional
Staphylococcus aureus [20] = assay: Antibacterial activity against heterogeneous vancomycin-intermediate Staphylococcus aureus Mu3 ATCC 700698 assessed as bacterial growth inhibition incubated for 20 hrs by broth dilution method; type: functional; outline: as §1
Staphylococcus aureus [21] = assay: Antibacterial activity against heterogeneous vancomycin-intermediate Staphylococcus aureus Mu3 ATCC 700698 assessed as inhibition of bacterial growth between 2 and 4 passages at 0.5 times of MIC incubated for 20 hrs by resistant development assay; type: functional, organism-based
Outline: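 Serial passage with hVISA Mu3, VISA and VRSA strains grown at 0.5× MIC of agent (± equimolar vancomycin). […] MIC was read visually at each passage.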

Staphylococcus aureus [22] = assay: Antibacterial activity against methicillin-resistant Staphylococcus aureus ATCC 43300 assessed as bacterial growth inhibition incubated for 20 hrs by broth dilution method; type: functional; outline: as §1
Staphylococcus aureus [23] = assay: Ratio of MBC to MIC against methicillin-susceptible Staphylococcus aureus ATCC 25923; type: functional; outline: as §2
Staphylococcus aureus [24] = assay: Bactericidal activity against methicillin-resistant Staphylococcus aureus ATCC 43300 assessed as bacterial killing incubated for over night; type: functional; outline: as §2
Staphylococcus aureus [25] = assay: Induction of intracellular oxidant species generation in Staphylococcus aureus ATCC 25923 by DCFH-DA dye based fluorescence assay; type: functional, organism-based
Outline: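 OD600 1.5 suspension of S. aureus […] in HBSS given agent (from 2 or 10 mM stock), DMSO or water, then DCFH diacetate from a 100 μM stock in DMSO. Intracellular oxidation read by fluorescence (ex 485, em 535 nm).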

Klebsiella pneumoniae = assay: Antibacterial activity against multidrug-resistant Klebsiella pneumoniae ATCC 700603 assessed as zone of inhibition by disc diffusion method; type: functional
Staphylococcus aureus [26] = assay: Antibacterial activity against vancomycin-resistant Staphylococcus aureus clinical isolate 10 assessed as bacterial growth inhibition after 20 hrs by broth microdilution assay; type: functional; outline: as §1

Compound: CCCCCCCCSSc1ccccn1
- Activity (Staphylococcus aureus [1]): Active
- MIC (Staphylococcus aureus [2]): 12.5 µM
- MIC (Staphylococcus aureus [3]): 25 µM (≈ 6.39 µg/mL)
- Ratio (Staphylococcus aureus [4]): >4
- MIC (Staphylococcus aureus [5]): 3.13 µM (≈ 0.8 µg/mL)
- Activity (Staphylococcus aureus [6]): Active
- diameter of the inhibition zone (DIZ) (Staphylococcus aureus [7]): 38 mm
- fold change (FC) (Staphylococcus aureus [8]): >2
- MBC (Staphylococcus aureus [9]): > 50 µM
- MIC (Staphylococcus aureus [10]): 25 µM
- Activity (Staphylococcus aureus [11]): Tde
- diameter of the inhibition zone (DIZ) (Staphylococcus aureus [12]): 38 mm
- Activity (Staphylococcus aureus [13]): inactive
- FIC (Staphylococcus aureus [14]): <=0.5
- diameter of the inhibition zone (DIZ) (Staphylococcus aureus [15]): 43 mm
- MIC50 (Staphylococcus aureus [16]): 12.5 µM (≈ 3.19 µg/mL)
- MIC90 (Staphylococcus aureus [16]): 12.5 µM (≈ 3.19 µg/mL)
- MBC (Staphylococcus aureus [17]): > 50 µM
- Activity (Staphylococcus aureus [18]): Dose-dependent effect
- Activity (Staphylococcus aureus [19]): Active
- diameter of the inhibition zone (DIZ) (Bacillus anthracis): 48 mm
- MIC (Staphylococcus aureus [20]): 12.5 µM (≈ 3.19 µg/mL)
- Activity (Staphylococcus aureus [21]): Active
- MIC (Staphylococcus aureus [22]): 6.25 µM (≈ 1.6 µg/mL)
- Ratio (Staphylococcus aureus [23]): >4
- MBC (Staphylococcus aureus [24]): > 50 µM
- Activity (Staphylococcus aureus [25]): Active
- diameter of the inhibition zone (DIZ) (Klebsiella pneumoniae): 0 mm
- MIC50 (Staphylococcus aureus [26]): 6.25 µM (≈ 1.6 µg/mL)
- MIC90 (Staphylococcus aureus [26]): 12.5 µM (≈ 3.19 µg/mL)
